Measurements from different studies.
Protocols differ between the studies behind these lines.
Target: Misshapen-like kinase 1 (MINK1, Homo sapiens, UniProt Q8N4C8)

SMILES	test	setting	endpoint	result
COc1cc(-c2cn(C3CCc4c(F)cccc4N(CC(F)(F)F)C3=O)nn2)ccc1-n1cnc(C)c1 (stereo not drawn)	cell-free assay, competition with immobilised ligand	1 µM	remaining binding	84%
Cc1ccc(C(=O)NCc2ccsc2)cc1C#Cc1cn(C(C)C)c2ncnc(N)c12	enzyme activity, inhibitor	1 µM	activity vs control	84%
O=C(Nc1cnn(-c2csc(C(=O)NC3COC3)c2)c1)Nc1c(F)cccc1Cl	enzyme activity, inhibitor	5 µM	remaining activity	62.2%
CS(=O)(=O)CCNCc1ccc(-c2ccc3ncnc(Nc4ccc(OCc5cccc(F)c5)c(Cl)c4)c3c2)o1	cell-free assay	0.5 µM	remaining signal	111%
CNC(=O)c1cc(Oc2ccc(NC(=O)Nc3ccc(Cl)c(C(F)(F)F)c3)cc2)ccn1	enzyme activity, inhibitor	0.3 µM	inhibition	14%
COc1ccc(COc2ccc(Cc3cnc(N)nc3N)cc2OC)cc1	cell-free assay	0.5 µM	remaining signal	86.5%
FC(F)(F)Oc1cccc(-c2cnc3ccc(-c4ccncc4)nn23)c1	enzyme activity, inhibitor, radiometric	5 µM	activity vs control	63%
COc1cc2ncnc(Nc3ccc(Oc4ccccc4)cc3C)c2cc1OC	enzyme activity, inhibitor	1 µM	inhibition	7%
Cc1sc(C(=O)NC2COC2)cc1-n1cc(NC(=O)Nc2c(F)cccc2Cl)cn1	enzyme activity, inhibitor	10 µM	remaining activity	102%
Cc1ccc(Nc2nccc(N(C)c3ccc4c(C)n(C)nc4c3)n2)cc1S(N)(=O)=O	enzyme activity, inhibitor	0.3 µM	inhibition	23%
COc1cc(/C=C/C(=O)CC(=O)/C=C/c2ccc(O)c(OC)c2)ccc1O	enzyme activity, inhibitor	1 µM	activity vs control	78%
COc1cc(Cl)c(C(=O)N[C@@H](CN[C@H]2CC[C@@H](N)CC2)Cc2ccc(C#N)cc2)cc1-c1ccc(CN[C@H](C)c2ccc(C)cc2)o1	enzyme activity, inhibitor	1 µM	remaining activity	94%
C=CC(=O)Nc1cc(Nc2nccc(Nc3cc(Cl)c(F)cc3C(C)(C)O)n2)c(OC)cc1N1CC[C@@H](N(C)C)C1	enzyme activity, inhibitor	1 µM	inhibition	-3%
Cn1nc(C(=O)NCc2ccc(C(=O)O)cc2)cc1-c1ccc2[nH]ccc2c1	cell-free assay, competition with immobilised ligand	0.1 µM	remaining binding	95%
Nc1ncnc2occ(-c3ccc(NC(=O)Nc4cc(C(F)(F)F)ccc4F)cc3)c12	cell-free assay, inhibitor	20 µM	remaining signal	1.5%
Oc1cccc(-c2nc(N3CCOCC3)c3oc4ncccc4c3n2)c1	enzyme activity, inhibitor	10 µM	remaining activity	116%
COc1cc(Nc2cnc(C#N)c(O[C@H](C)CN(C)C)n2)ncc1-c1cnn(C)c1	enzyme activity, inhibitor, radiometric	10 µM	remaining activity	67%
CC(C)(C)c1nc2c(s1)c1nc(N)ncc1c1ccc(NS(=O)(=O)c3c(F)cccc3F)c(F)c12	enzyme activity, inhibitor, radiometric	1 µM	remaining activity	90%
CCCOc1ccc([C@@H]2[C@@H](C(=O)O)[C@H](c3ccc4c(c3)OCO4)CN2CC(=O)Nc2c(CC)cccc2CC)cc1	cell-free assay, competition with immobilised ligand	1 µM	remaining binding	78%
Cc1cnc(NC2CCOCC2)nc1-n1cnc(C(=O)NC(CN)c2cc(F)cc(Cl)c2)c1 (stereo not drawn)	enzyme activity, inhibitor, radiometric	1 µM	remaining activity	103%
C[C@H](c1ccnc(Nc2nc3ccc(-c4cc(N(C)C)ncn4)cc3[nH]2)c1)N1CCN(C(=O)CC(F)(F)F)CC1	cell-free assay, competition with immobilised ligand	0.1 µM	remaining binding	94%
CC(C)(O)[C@H]1CC[C@H](Nc2ccc3ncc(-c4cccc(C(F)(F)F)c4)n3n2)CC1	enzyme activity, inhibitor	1 µM	remaining activity	97%
CO[C@@H](C)c1c(Nc2ccc([C@H](N(C)C(=O)C3CCS(=O)(=O)CC3)C(F)(F)F)cc2)cnc2cc(Cl)nn12	cell-free assay, competition with immobilised ligand	1 µM	remaining binding	100%
CN(C)C1CCN(CC#Cc2nn(C3CCCC3)c3nc(NCc4ccccc4)ncc23)C1 (stereo not drawn)	enzyme activity, inhibitor, FRET	0.1 µM	inhibition	11%
O=C(N1CCS(=O)(=O)CC1)N1C[C@H](c2ccc(OC(F)(F)F)cc2)C[C@H](c2nc(C3CC3)no2)C1	cell-free assay, competition with immobilised ligand	1 µM	remaining binding	99%
COc1cc(-c2cc(-c3ccc(N4CCNCC4)cc3)cnc2N)cc(OC)c1OC	enzyme activity, inhibitor	1 µM	inhibition	89%
CNC(=O)c1ccc(Nc2ncc(C(F)(F)F)c(NCc3nccnc3N(C)S(C)(=O)=O)n2)cc1	cell-free assay, competition with immobilised ligand	0.1 µM	remaining binding	44%
O=C1Nc2ccc(Cl)cc2C1=Cc1cc(Cl)c(O)c(Cl)c1	cell-free assay	0.5 µM	remaining signal	22.4%
O=S(=O)(NC1CCC(c2cc(F)ccc2F)(S(=O)(=O)c2ccc(Cl)cc2)CC1)C(F)(F)F (stereo not drawn)	cell-free assay, competition with immobilised ligand	1 µM	remaining binding	100%
CCN(CC)CCNC(=O)c1c(C)[nH]c(/C=C2\C(=O)Nc3ccc(F)cc32)c1C	enzyme activity, inhibitor	10 µM	inhibition	94%
